This is an account of results in ChEMBL document CHEMBL3244061, “Angiotensin II analogues. 12. Role of the aromatic ring of position 8 phenylalanine in pressor activity” (J Med Chem, 1979).

Peptide text beside a SMILES is read from it.

One data set is filed under the species Rattus norvegicus. Put plainly: Inhibition of 3 to 12 pmol angiotensin-2-induced pressor activity in rat at 400 pmol measured after 30 mins. In kind it is functional.
Conditions: not given
The method in brief:
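A single 400 pmol injection of antagonist was given. Pressor responses to single angiotensin II doses of 3, 6 and 12 pmol were then tracked. Duration (T1/2) was taken as the time for the responses to return to one-half of the pretreatment level.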
With `CC[C@H](C)[C@H](NC(=O)[C@H](Cc1ccc(O)cc1)NC(=O)[C@@H](NC(=O)[C@H](CCCNC(=N)N)NC(=O)CNC)C(C)C)C(=O)N[C@@H](Cc1cnc[nH]1)C(=O)N1CCC[C@H]1C(=O)N[C@@H](CC(C)C)C(=O)O` (HELM PEPTIDE1{[Sar].R.V.Y.I.H.P.L}$$$$V2.0), the “inhibition (INH)” value worked out at 50%.

The species entered for a further data set is Rattus norvegicus. Put plainly: Inhibition of angiotensin-2-induced pressor activity in rat assessed as duration of action.
Conditions: not given
In kind it is functional, organism-based. A digest of the protocol: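 Antagonist was given to rats as a single 4000 pmol dose. Pressor responses to 20 pmol angiotensin II were then followed. Duration of action (T1/2) was taken as the time for the angiotensin II response to recover to one-half of its pretreatment level.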
`CC[C@H](C)[C@H](NC(=O)[C@H](Cc1ccc(O)cc1)NC(=O)[C@@H](NC(=O)[C@H](CCCNC(=N)N)NC(=O)CNC)C(C)C)C(=O)N[C@@H](Cc1cnc[nH]1)C(=O)N1CCC[C@H]1C(=O)N[C@@H](CC(C)C)C(=O)O` (HELM PEPTIDE1{[Sar].R.V.Y.I.H.P.L}$$$$V2.0): the T1/2 was 45 min.

The species named for a further data set is Rattus norvegicus. Put plainly: Induction of pressor activity in nephrectomized, pentolinium-treated rat model relative to angiotensin 2. In kind it is organism-based. To be noted: in vivo. The method in brief: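 Pressor activity was measured in male rats that were nephrectomized, treated with pentolinium and anesthetized with pentobarbital. Peptides were dissolved in normal saline containing 0.1% polyvinylpyrrolidone and kept in siliconized glass. Molarities of all solutions, including the angiotensin II standard, were set from peptide content determined by amino acid analysis of hydrolysates. Activity was expressed relative to angiotensin II.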
Regarding `CC[C@H](C)[C@H](NC(=O)[C@H](Cc1ccc(O)cc1)NC(=O)[C@@H](NC(=O)[C@@H](C)N)C(C)C)C(=O)N[C@@H](Cc1cnc[nH]1)C(=O)N1CCC[C@H]1C(=O)N[C@@H](CC(C)C)C(=O)O`, the Activity amounted to 1.4%.

The compound `CC[C@H](C)[C@H](NC(=O)[C@H](Cc1ccc(O)cc1)NC(=O)[C@@H](NC(=O)[C@H](CCCNC(=N)N)NC(=O)[C@@H](N)CC(=O)O)C(C)C)C(=O)N[C@@H](Cc1c[nH]cn1)C(=O)N1CCC[C@H]1C(=O)N[C@@H](CC1CCCCC1)C(=O)O` came in with an Activity of 20%.

Compound `CC[C@H](C)[C@H](NC(=O)[C@H](Cc1ccc(O)cc1)NC(=O)[C@@H](NC(=O)[C@H](CCCNC(=N)N)NC(=O)[C@@H](N)CC(=O)O)C(C)C)C(=O)N[C@@H](Cc1c[nH]cn1)C(=O)N1CCC[C@H]1C(=O)N[C@@H](Cc1ccc(F)cc1)C(=O)O` gave an Activity of 100%.

In the case of `CC[C@H](C)[C@H](NC(=O)[C@H](Cc1ccc(O)cc1)NC(=O)[C@@H](NC(=O)[C@H](CCCNC(=N)N)NC(=O)[C@@H](N)CC(=O)O)C(C)C)C(=O)N[C@@H](Cc1c[nH]cn1)C(=O)N1CCC[C@H]1C(=O)N[C@@H](Cc1ccc(OC)cc1)C(=O)O`, the Activity is given as 33%.

The compound `CCCC[C@H](NC(=O)[C@@H]1CCCN1C(=O)[C@H](Cc1c[nH]cn1)NC(=O)[C@@H](NC(=O)[C@H](Cc1ccc(O)cc1)NC(=O)[C@@H](NC(=O)[C@H](CCCNC(=N)N)NC(=O)[C@@H](N)CC(=O)O)C(C)C)[C@@H](C)CC)C(=O)O` had an Activity of 7.3%.

`CC[C@H](C)[C@H](NC(=O)[C@H](Cc1ccc(O)cc1)NC(=O)[C@@H](NC(=O)[C@H](CCCN=C(N)N)NC(=O)[C@@H](N)CC(=O)O)C(C)C)C(=O)N[C@@H](Cc1c[nH]cn1)C(=O)N1CCC[C@H]1C(=O)N[C@@H](Cc1ccc(Br)cc1)C(=O)O` had an Activity of 50%.

In turn, `CCCCC[C@H](NC(=O)[C@@H]1CCCN1C(=O)[C@H](Cc1cnc[nH]1)NC(=O)[C@@H](NC(=O)[C@H](Cc1ccc(O)cc1)NC(=O)[C@@H](NC(=O)[C@H](CCCNC(=N)N)NC(=O)[C@@H](N)CC(N)=O)C(C)C)[C@@H](C)CC)C(=O)O` (HELM PEPTIDE1{N.R.V.Y.I.H.P.[CCCCC[C@H](N[*:1])C(=O)O]}$$$$V2.0) gave an Activity of 11.5%.

On to `CC[C@H](C)[C@H](NC(=O)[C@H](Cc1ccc(O)cc1)NC(=O)[C@@H](NC(=O)[C@H](CCCNC(=N)N)NC(=O)[C@@H](N)CC(N)=O)C(C)C)C(=O)N[C@@H](Cc1cnc[nH]1)C(=O)N1CCC[C@H]1C(=O)N[C@@H](Cc1ccc(N)cc1)C(=O)O` (HELM PEPTIDE1{N.R.V.Y.I.H.P.[Nc1ccc(C[C@H](N[*:1])C(=O)O)cc1]}$$$$V2.0), for which the Activity is reported as 52.5%.

On to `CCCC[C@H](NC(=O)[C@@H]1CCCN1C(=O)[C@H](Cc1cnc[nH]1)NC(=O)[C@@H](NC(=O)[C@H](Cc1ccc(O)cc1)NC(=O)[C@@H](NC(=O)[C@H](CCCNC(=N)N)NC(=O)[C@@H](N)CC(N)=O)C(C)C)[C@@H](C)CC)C(=O)O` (HELM PEPTIDE1{N.R.V.Y.I.H.P.[Nle]}$$$$V2.0), for which the Activity worked out at 7.3%.

In turn, `CC[C@H](C)[C@H](NC(=O)[C@H](Cc1ccc(O)cc1)NC(=O)[C@@H](NC(=O)[C@H](CCCNC(=N)N)NC(=O)[C@@H](N)CC(N)=O)C(C)C)C(=O)N[C@@H](Cc1cnc[nH]1)C(=O)N1CCC[C@H]1C(=O)NC1(C(=O)O)Cc2ccccc2C1` (HELM PEPTIDE1{N.R.V.Y.I.H.P.[O=C(O)C1(N[*:1])Cc2ccccc2C1]}$$$$V2.0) had an Activity of 0.1%.

Compound `CC[C@H](C)[C@H](NC(=O)[C@H](Cc1ccc(O)cc1)NC(=O)[C@@H](NC(=O)[C@H](CCCNC(=N)N)NC(=O)[C@@H](N)CC(N)=O)C(C)C)C(=O)N[C@@H](Cc1cnc[nH]1)C(=O)N1CCC[C@H]1C(=O)N[C@@H](Cc1ccc([N+](=O)[O-])cc1)C(=O)O` (HELM PEPTIDE1{N.R.V.Y.I.H.P.[O=C(O)[C@H](Cc1ccc([N+](=O)[O-])cc1)N[*:1]]}$$$$V2.0) returned an Activity of 15%.

Consider `CC[C@H](C)[C@H](NC(=O)[C@H](Cc1ccc(O)c(Cc2ccccc2)c1)NC(=O)[C@@H](NC(=O)[C@H](CCCNC(=N)N)NC(=O)[C@@H](N)CC(N)=O)C(C)C)C(=O)N[C@@H](Cc1cnc[nH]1)C(=O)N1CCC[C@H]1C(=O)N[C@@H](Cc1ccc([N+](=O)[O-])cc1)C(=O)O` (HELM PEPTIDE1{N.R.V.[O=C([C@H](Cc1ccc(O)c(Cc2ccccc2)c1)N[*:1])[*:2]].I.H.P.[O=C(O)[C@H](Cc1ccc([N+](=O)[O-])cc1)N[*:1]]}$$$$V2.0), for which the Activity came to 0.16%.

The compound `CC[C@H](C)[C@H](NC(=O)[C@H](Cc1ccc(O)cc1)NC(=O)[C@@H](NC(=O)[C@H](CCCNC(=N)N)NC(=O)CNC)C(C)C)C(=O)N[C@@H](Cc1cnc[nH]1)C(=O)N1CCC[C@H]1C(=O)N[C@@H](CC(C)C)C(=O)O` (HELM PEPTIDE1{[Sar].R.V.Y.I.H.P.L}$$$$V2.0) came in with an Activity of 2.5%.

With H-DRVYIHPV-OH, the Activity was 0.5%.

H-DRVYIHPY-OH displayed an Activity of 83%.

As to H-NRVYIHPL-OH, the Activity is reported as 1.2%.

Regarding H-NRVYVHPF-OH [ANGIOTENSIN AMIDE], the Activity is 100%.

The species entered for a further data set is Rattus norvegicus. As to the kind of experiment: Inhibition of 70 pmol angiotensin-2-induced pressor activity in rat at 1400 pmol/min co-infused with angiotensin-2 measured after 30 mins. It counts as functional.
Conditions: not given
A digest of the protocol: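 Antagonist and angiotensin II were coinjected at a 20:1 ratio (1400 pmol/70 pmol per minute) for 30 min. The percent reduction of the angiotensin II pressor effect was recorded. Recovery to one-half of the pretreatment level was followed after the infusion stopped.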
For the compound `CC[C@H](C)[C@H](NC(=O)[C@H](Cc1ccc(O)cc1)NC(=O)[C@@H](NC(=O)[C@H](CCCNC(=N)N)NC(=O)CNC)C(C)C)C(=O)N[C@@H](Cc1cnc[nH]1)C(=O)N1CCC[C@H]1C(=O)N[C@@H](CC(C)C)C(=O)O` (HELM PEPTIDE1{[Sar].R.V.Y.I.H.P.L}$$$$V2.0), the “inhibition (INH)” value is reported as 67%.
